Legend:
[1] = species: Rattus norvegicus; assay: Potency of compound in 1-trained rats; type: functional
[2] = test system: Rattus norvegicus; assay: Percentage of animals selecting drug lever at a dose 93 nmol/kg; type: functional
Outline: (§1)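 Two-lever drug discrimination in rats trained to tell ip LSD tartrate (0.08 mg/kg, 186 nmol/kg, 30 min pretreatment) from saline, FR50 food schedule. Test drugs were given ip in saline. Test sessions ran under extinction and ended at 50 presses on one lever. Read-out was the percentage of rats selecting the drug lever at each dose; an 85% accuracy criterion applied.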

[3] = test system: Rattus norvegicus; assay: Percentage of animals selecting drug lever at a dose 186 nmol/kg; type: functional; outline: as §1
[4] = test system: Rattus norvegicus; assay: Percentage of animals selecting drug lever at a dose 279 nmol/kg; type: functional; outline: as §1
[5] = test system: Rattus norvegicus; assay: Percentage of animals selecting drug lever at a dose 139 nmol/kg; type: functional; outline: as §1
[6] = test system: Rattus norvegicus; assay: Percentage of animals selecting drug lever at a dose 301 nmol/kg; type: functional; outline: as §1
[7] = species: Rattus norvegicus; assay: Potency of compound in 1-trained rats measured as ED50 relative to LSD; type: functional
[8] = test system: Rattus norvegicus; assay: Percentage of animals selecting drug lever at a dose 47nmol/kg; type: functional; outline: as §1
[9] = test system: Rattus norvegicus; assay: Percentage of animals selecting drug lever at a dose 163 nmol/kg; type: functional; outline: as §1
[10] = molecular target: T1, 5-hydroxytryptamine receptor 1A (Rattus norvegicus, UniProt P19327); assay: Affinity in displacing [3H]8-OH-DPAT from rat hippocampal 5-HT1A receptor.; type: tissue-based, Hippocampus
T1 sequence (P19327 whole entry): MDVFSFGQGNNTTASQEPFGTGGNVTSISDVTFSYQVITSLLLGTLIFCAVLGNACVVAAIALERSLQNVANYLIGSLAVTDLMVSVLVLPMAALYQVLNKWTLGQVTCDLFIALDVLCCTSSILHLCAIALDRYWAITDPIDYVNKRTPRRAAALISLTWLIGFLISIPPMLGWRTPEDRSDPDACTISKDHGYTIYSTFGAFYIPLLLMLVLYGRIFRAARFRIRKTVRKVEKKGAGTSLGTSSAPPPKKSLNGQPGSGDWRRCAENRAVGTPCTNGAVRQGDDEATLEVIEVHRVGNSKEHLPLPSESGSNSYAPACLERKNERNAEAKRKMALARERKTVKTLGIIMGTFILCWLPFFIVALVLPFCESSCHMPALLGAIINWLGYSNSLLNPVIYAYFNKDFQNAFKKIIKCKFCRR
Outline: (§2)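 Male Sprague-Dawley rat hippocampal homogenate (pooled from 10–20 rats, sucrose-washed, preincubated twice at 37 °C). Membranes at 200–400 µg protein in 50 mM Tris HCl pH 7.4 with 0.5 mM EDTA, 0.1% ascorbate and 10 µM pargyline. Displacement of 1.0 nM [3H]-8-OH-DPAT, 10 min at 37 °C, then filtered. Nonspecific binding defined with 10 µM serotonin. Triplicates; 3–4 experiments.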

[11] = test system: Rattus norvegicus; assay: Percentage of animals selecting drug lever at a dose 23 nmol/kg; type: functional; outline: as §1
[12] = test system: Rattus norvegicus; assay: Percentage of animals selecting drug lever at a dose 12 nmol/kg; type: functional; outline: as §1
[13] = molecular target: T2, Serotonin receptor 2a and 2b (5HT2A and 5HT2B) (Rattus norvegicus, UniProt P30994+P14842); assay: Affinity in displacing [125I](R)-DOI from rat cortical homogenate 5-HT2 receptor.
Outline: (§3)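 Male Sprague-Dawley rat frontal cortex homogenate (pooled from 10–20 rats, sucrose-washed, preincubated twice at 37 °C). Membranes at 200–400 µg protein in 50 mM Tris HCl pH 7.4 with 0.5 mM EDTA, 0.1% ascorbate, 10 µM pargyline and 10 mM MgCl2. Triplicates; Ki from 3–4 experiments.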

[14] = test system: Rattus norvegicus; assay: Percentage of animals selecting drug lever at a dose 6 nmol/kg; type: functional; outline: as §1
[15] = test system: Rattus norvegicus; assay: Percentage of animals selecting drug lever at a dose 372 nmol/kg; type: functional; outline: as §1
[16] = molecular target: T2, Serotonin receptor 2a and 2b (5HT2A and 5HT2B); assay: Affinity in displacing [125I](R)-DOI from rat cortical homogenate 5-hydroxytryptamine 2 receptor.
Outline: as §3, with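 “MgCl2. Displacement of 0.25 nM [125I]-(R)-DOI, 15 min at 37 °C, then filtered and gamma-counted.” for “MgCl2.”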

[17] = test system: Rattus norvegicus; assay: Percentage of animals selecting drug lever at a dose 290 nmol/kg; type: functional; outline: as §1
[18] = molecular target: T1, 5-hydroxytryptamine receptor 1A; assay: Affinity in displacing [3H]8-OH-DPAT from rat hippocampal 5-hydroxytryptamine 1A receptor.; type: tissue-based, Hippocampus; outline: as §2
[19] = test system: Rattus norvegicus; assay: Percentage of animals selecting drug lever at a dose 465 nmol/kg; type: functional; outline: as §1

Row | Structure (SMILES) | ED50 [1] [µmol/kg] | SDL [2] [%] | SDL [3] [%] | SDL [4] [%] | SDL [5] [%] | SDL [6] [%] | Relative potency [7] | SDL [8] [%] | SDL [9] [%] | Ki [10] [nM] | SDL [11] [%] | SDL [12] [%] | Ki [13] [nM] | SDL [14] [%] | SDL [15] [%] | Ki [16] [nM] | SDL [17] [%] | Ki [18] [nM] | SDL [19] [%]
1 | CN1C[C@H](C(=O)N2CCCC2)C=C2c3cccc4[nH]cc(c34)C[C@H]21 | 0.168 | 22 | 60 | 67 | 27 | 82 | 0.16 | 22 | 40 |  |  |  |  |  |  |  |  |  | 
2 | CC[C@@H](C)NC(=O)[C@@H]1C=C2c3cccc4[nH]cc(c34)C[C@H]2N(C)C1 | 0.033 | 75 | 88 |  |  |  | 0.82 | 75 |  | 2.01 | 50 | 13 | 2.63 |  |  |  |  |  | 
3 | CCN(CC)C(=O)[C@@H]1C=C2c3cccc4[nH]cc(c34)C[C@H]2N(C)C1 [LYSERGIDE] | 0.0275 | 100 |  |  |  |  |  | 78 |  | 5.05 | 36 |  |  | 0 |  |  |  |  | 
4 | CC[C@H](C)NC(=O)[C@@H]1C=C2c3cccc4[nH]cc(c34)C[C@H]2N(C)C1 | 0.124 | 50 | 75 |  |  |  | 0.22 | 13 |  |  |  |  |  |  | 75 | 7.76 | 67 | 4.61 | 100

From ChEMBL document CHEMBL1126136, “Stereoselective LSD-like activity in d-lysergic acid amides of (R)- and (S)-2-aminobutane” (J Med Chem, 1992)
